Here are results for one molecule from ChEMBL document CHEMBL4627281, “A small molecule inhibitor of PCSK9 that antagonizes LDL receptor binding via interaction with a cryptic PCSK9 binding groove” (Bioorg Med Chem, 2020).

Activity calls are given as the source filed them. The rule behind the calls is not given here. Where only a bound is given, the exact number is not on record here.

A short description of data set [1]: Bioavailability in C57BL/6 mouse at 20 mg/kg, sc administered as single dose measured upto 24 hrs by LC-MS/MS analysis. The conditions noted are these: in vivo. It counts as ADME, organism-based. In outline: (§1)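 Male C57BL/6 mice, single dose: IV 5 mg/kg in 85% saline/10% Solutol HS15/5% DMSO; SC 20 mg/kg in same vehicle; PO 20 mg/kg in 1% methylcellulose in water. About 110 µL blood taken into K2EDTA by retro-orbital puncture (terminal bleed by cardiac puncture under isoflurane) at 0.033–24 h. Plasma spun at 2000 g, 5 min, 4 °C, stored near −70 °C; n = 3 per route.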

For data set [2], the system named is PCSK9/LDLR (Homo sapiens), Q8NBP7+P01130 [D374Y]. The data set can be described thus: Inhibition of PCSK9 D374Y mutant (unknown origin) and LDLR protein-protein interaction in human HepG2 cells assessed as increase in Bodipy FL-labelled LDL uptake preincubated for 16 hrs followed by Bodipy FL-labelled LDL addition and measured after 4 hrs by fluorescence assay. It is filed as cell-based. In outline: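 HepG2 cells seeded at 2 × 10^5 cells/mL and attached overnight, then incubated 16 h with PCSK9-D374Y (2 μg/mL) plus compound (0.1 or 1 µM). Medium replaced with 10 μg/mL Bodipy FL LDL for 4 h. Cells washed with warm PBS; fluorescence read at ex 485/em 530 nm. Mean ± S.D.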

A short description of data set [3]: Cmax in C57BL/6 mouse at 20 mg/kg, po administered as single dose measured upto 24 hrs by LC-MS/MS analysis. It counts as ADME, organism-based. Also on record: dose 20 mg/kg, route oral. The conditions noted are these: in vivo. In outline:
as §1

Another data set has as its target PCSK9/LDLR (Homo sapiens, UniProt Q8NBP7). The data set can be described thus: Inhibition of recombinant human His-tagged PCSK9 interaction with recombinant LDLR AB domain (unknown origin) measured after 3 hrs by horseradish peroxidase-coupled TMB substrate based spectrophotometry. It counts as protein assay. In outline:
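ELISA plates pre-coated with LDLR-EGF-AB domain. Compounds serially diluted from 10 mM DMSO stocks in reaction buffer, with 7 ng His-tagged human PCSK9 added, 3 h at room temperature with shaking. Binding detected with biotinylated anti-His antibody (1 h), then HRP-streptavidin (20 min), then substrate (15 min); absorbance read at 450/540 nm. IC50 taken from the % inhibition curve.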

The nature of data set [4]: Plasma concentration in C57BL/6 mouse at 20 mg/kg, sc administered as single dose measured after 24 hrs by LC-MS/MS analysis. It is filed as ADME, organism-based. In outline: as §1
Data set [5] has as its target Proto-oncogene tyrosine-protein kinase Src (Homo sapiens, UniProt P12931). In words: Inhibition of recombinant human full-length N-terminal GST-tagged SRC (1 to 536 residues) expressed in baculovirus expression system using FAM-labelled P4 peptide as substrate preincubated for 10 mins followed by substrate addition and measured after 1 hr in presence of ATP by fluorescence assay.

A short description of data set [6]: Mean residence time (0 to infinity) in CD1 mouse at 0.4 mg/kg, iv administered as cassette dose measured upto 24 hrs by LC-MS analysis. It counts as ADME, organism-based. The conditions noted are these: in vivo. A digest of the protocol:
(§2)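 Male CD1 mice (second cassette 28–29 g, 7–8 weeks) given one IV 5-in-1 cassette at 0.4 mg/kg per compound in 5% DMAC/5% Solutol HS15/90% saline. Blood (~20 µL) into K2EDTA from the facial vein at 0.083–24 h, terminal bleed by cardiac puncture under isoflurane. Blood diluted with deionised water, stored at −80 °C, analysed by positive-ESI mass spectrometry.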

Data set [7] is described as follows: Terminal half life in C57BL/6 mouse at 20 mg/kg, sc administered as single dose measured upto 24 hrs by LC-MS/MS analysis. It counts as ADME, organism-based. The conditions noted are these: in vivo, read-out: beta t1/2 (converted). In outline: as §1
Data set [8] can be described thus: Volume of distribution at steady state in C57BL/6 mouse at 5 mg/kg, iv administered as single dose measured upto 24 hrs by LC-MS/MS analysis. It is filed as ADME, organism-based. Conditions: in vivo, read-out: Vdss. In outline:
as §1

Data set [9] is described as follows: AUClast in C57BL/6 mouse at 5 mg/kg, iv administered as single dose measured upto 24 hrs by LC-MS/MS analysis. It is filed as ADME, organism-based. Also on record: dose 5 mg/kg, time < 24 hr, route intravenous. Conditions: in vivo. A digest of the protocol: as §1
The subject of the next data set is Mus musculus. The data set can be described thus: Up regulation of PCSK9 expression in C57BL/6 mouse at 16.4 mg/kg/day, sc administered daily for 10 days measured post last dose by ELISA. It counts as functional, organism-based. The conditions noted are these: in the assay text read “for 14 days” for “for 10 days”. In outline:
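Female C57BL/6 wild-type or PCSK9−/− mice (8–16 weeks), acclimatised 7 days, 5 per group, dosed SC daily for 14 days at 3.28 or 16.4 mg/kg/day in 5% DMSO/95% saline, or vehicle alone. Blood taken into EDTA on days 0, 5, 10 and 15; plasma from 2500 g spin, stored at −20 °C. Total cholesterol and triglycerides read by colorimetric kits, PCSK9 by mouse ELISA; unpaired two-tailed t test against vehicle.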
(In an ELISA, binding on a coated surface is turned into a signal by an enzyme label.)

A short description of data set [10]: AUClast in C57BL/6 mouse at 20 mg/kg, po administered as single dose measured upto 24 hrs by LC-MS/MS analysis. It counts as ADME, organism-based. Also on record: dose 20 mg/kg, time < 24 hr, route oral. The conditions noted are these: in vivo. A digest of the protocol:
as §1

Data set [11] can be described thus: Mean residence time ( 0 to infinity) in C57BL/6 mouse at 5 mg/kg, iv administered as single dose measured upto 24 hrs by LC-MS/MS analysis. Conditions: in vivo. It counts as ADME, organism-based. A digest of the protocol: as §1
The nature of data set [12]: Clearance in CD1 mouse at 0.4 mg/kg, iv administered as cassette dose measured upto 24 hrs by LC-MS/MS analysis. It is filed as ADME, organism-based. Conditions: in vivo. In outline: as §2
For data set [13], the target named is Mast/stem cell growth factor receptor Kit (Homo sapiens, UniProt P10721). The data set can be described thus: Inhibition of recombinant human N-terminal GST-tagged c-Kit (544 to end residues) expressed in baculovirus infected Sf21 insect cells using FAM-labelled P22 peptide as substrate preincubated for 10 mins followed by substrate addition and measured after 1 hr in presence of ATP by fluorescence assay.
Chain of Mast/stem cell growth factor receptor Kit (P10721 whole entry): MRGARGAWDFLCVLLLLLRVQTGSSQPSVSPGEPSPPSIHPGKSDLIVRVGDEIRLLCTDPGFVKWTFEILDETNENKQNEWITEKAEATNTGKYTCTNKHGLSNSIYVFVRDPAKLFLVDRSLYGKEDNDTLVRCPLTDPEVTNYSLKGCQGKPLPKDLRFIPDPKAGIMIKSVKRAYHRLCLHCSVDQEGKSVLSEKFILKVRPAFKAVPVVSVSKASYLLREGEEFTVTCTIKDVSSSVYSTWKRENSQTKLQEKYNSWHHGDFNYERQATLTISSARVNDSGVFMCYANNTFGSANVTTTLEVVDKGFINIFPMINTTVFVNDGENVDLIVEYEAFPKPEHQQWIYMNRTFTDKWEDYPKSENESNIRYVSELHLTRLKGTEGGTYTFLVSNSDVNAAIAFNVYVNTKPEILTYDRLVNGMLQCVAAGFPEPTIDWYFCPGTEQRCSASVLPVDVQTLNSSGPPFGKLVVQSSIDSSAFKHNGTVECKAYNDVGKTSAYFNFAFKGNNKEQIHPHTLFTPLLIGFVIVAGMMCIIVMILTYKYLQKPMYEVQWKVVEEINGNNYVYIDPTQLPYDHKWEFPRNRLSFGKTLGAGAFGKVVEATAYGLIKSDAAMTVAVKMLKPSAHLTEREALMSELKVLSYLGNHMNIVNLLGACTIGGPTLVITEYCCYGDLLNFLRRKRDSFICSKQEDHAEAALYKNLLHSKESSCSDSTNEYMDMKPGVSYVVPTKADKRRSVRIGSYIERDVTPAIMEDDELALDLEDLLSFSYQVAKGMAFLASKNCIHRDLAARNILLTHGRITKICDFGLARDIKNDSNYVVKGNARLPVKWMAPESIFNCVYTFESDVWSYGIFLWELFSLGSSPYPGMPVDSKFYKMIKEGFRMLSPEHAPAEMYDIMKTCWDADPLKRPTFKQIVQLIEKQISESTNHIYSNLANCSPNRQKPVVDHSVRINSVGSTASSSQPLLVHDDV

Data set [14] can be described thus: Terminal half life in C57BL/6 mouse at 5 mg/kg, iv administered as single dose measured upto 24 hrs by LC-MS/MS analysis. It is filed as ADME, organism-based. The conditions noted are these: in vivo, read-out: beta t1/2 (converted). In outline: as §1
Data set [15] can be described thus: AUCinfinity in C57BL/6 mouse at 5 mg/kg, iv administered as single dose measured upto 24 hrs by LC-MS/MS analysis. It is filed as ADME, organism-based. Also on record: dose 5 mg/kg, route intravenous, time infinity. Conditions: in vivo. A digest of the protocol: as §1
Data set [16] has as its system PCSK9/LDLR (Homo sapiens), Q8NBP7+P01130 [D374Y]. The data set can be described thus: Inhibition of PCSK9 D374Y mutant (unknown origin) and LDLR protein-protein interaction in human PBMC assessed as increase in LDLR expression on lymphocyte surface at 0.1 to 0.4 uM measured after 4 hrs by flow cytometry analysis. It counts as cell-based. In outline:
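PBMCs from healthy donors, frozen and then thawed, plated at 2 × 10^5 per well in RPMI with 10 mM HEPES, 1 mM pyruvate and 0.5% FCS for 2 h at 37 °C. Treated 4 h with or without 600 ng/mL PCSK9-D374Y plus compound. Cells stained 20 min at room temperature with APC-conjugated anti-LDLR; at least 5 × 10^3 gated lymphocytes read by flow cytometry. Values as % of PCSK9-free vehicle; triplicates, t test.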
(In general: A flow cytometer gives signals particle by particle.)

The nature of data set [17]: Volume of distribution at steady state in CD1 mouse at 0.4 mg/kg, iv administered as cassette dose measured upto 24 hrs by LC-MS/MS analysis. Conditions: in vivo, read-out: Vdss. It is filed as ADME, organism-based. In outline: as §2
A short description of data set [18]: Tmax in C57BL/6 mouse at 20 mg/kg, po administered as single dose measured upto 24 hrs by LC-MS/MS analysis. It is filed as ADME, organism-based. Conditions: in vivo. A digest of the protocol:
as §1

Chain of Proto-oncogene tyrosine-protein kinase Src (P12931 2-536 limits assumed): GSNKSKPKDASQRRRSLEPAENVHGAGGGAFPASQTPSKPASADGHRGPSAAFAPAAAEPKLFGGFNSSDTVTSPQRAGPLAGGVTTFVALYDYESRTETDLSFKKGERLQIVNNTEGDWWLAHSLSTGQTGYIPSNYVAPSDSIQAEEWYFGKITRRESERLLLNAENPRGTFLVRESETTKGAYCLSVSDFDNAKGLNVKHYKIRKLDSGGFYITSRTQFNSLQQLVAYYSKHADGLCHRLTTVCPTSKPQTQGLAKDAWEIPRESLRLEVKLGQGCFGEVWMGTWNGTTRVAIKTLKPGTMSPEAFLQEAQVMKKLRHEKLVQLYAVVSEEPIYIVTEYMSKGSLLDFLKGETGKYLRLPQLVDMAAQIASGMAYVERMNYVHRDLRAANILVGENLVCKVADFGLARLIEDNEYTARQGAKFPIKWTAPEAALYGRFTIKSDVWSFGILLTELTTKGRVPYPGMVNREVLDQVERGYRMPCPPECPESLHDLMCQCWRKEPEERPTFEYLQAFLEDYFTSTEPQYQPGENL
Chain of PCSK9/LDLR (Q8NBP7 31-152 limits assumed): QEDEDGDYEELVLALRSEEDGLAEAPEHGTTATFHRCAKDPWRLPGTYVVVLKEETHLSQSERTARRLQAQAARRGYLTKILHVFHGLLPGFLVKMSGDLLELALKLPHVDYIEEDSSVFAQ
Chain of PCSK9/LDLR (Q8NBP7 153-692 limits assumed): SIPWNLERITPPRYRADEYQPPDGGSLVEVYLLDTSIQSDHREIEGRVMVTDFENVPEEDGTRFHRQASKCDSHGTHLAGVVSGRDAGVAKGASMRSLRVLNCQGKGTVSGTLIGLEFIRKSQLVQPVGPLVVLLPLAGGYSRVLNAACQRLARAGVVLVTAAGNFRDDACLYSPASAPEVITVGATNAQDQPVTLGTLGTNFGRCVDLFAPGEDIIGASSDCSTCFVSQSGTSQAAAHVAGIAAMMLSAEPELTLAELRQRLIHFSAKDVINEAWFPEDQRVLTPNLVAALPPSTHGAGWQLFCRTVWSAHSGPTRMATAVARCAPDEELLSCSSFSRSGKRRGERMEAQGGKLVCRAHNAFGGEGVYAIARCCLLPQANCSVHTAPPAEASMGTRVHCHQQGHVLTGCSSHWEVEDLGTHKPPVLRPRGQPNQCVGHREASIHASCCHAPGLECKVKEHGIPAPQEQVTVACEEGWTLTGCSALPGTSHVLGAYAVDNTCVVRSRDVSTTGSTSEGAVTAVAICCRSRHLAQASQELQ
Chain of PCSK9/LDLR (P01130 22-860 partner limits assumed): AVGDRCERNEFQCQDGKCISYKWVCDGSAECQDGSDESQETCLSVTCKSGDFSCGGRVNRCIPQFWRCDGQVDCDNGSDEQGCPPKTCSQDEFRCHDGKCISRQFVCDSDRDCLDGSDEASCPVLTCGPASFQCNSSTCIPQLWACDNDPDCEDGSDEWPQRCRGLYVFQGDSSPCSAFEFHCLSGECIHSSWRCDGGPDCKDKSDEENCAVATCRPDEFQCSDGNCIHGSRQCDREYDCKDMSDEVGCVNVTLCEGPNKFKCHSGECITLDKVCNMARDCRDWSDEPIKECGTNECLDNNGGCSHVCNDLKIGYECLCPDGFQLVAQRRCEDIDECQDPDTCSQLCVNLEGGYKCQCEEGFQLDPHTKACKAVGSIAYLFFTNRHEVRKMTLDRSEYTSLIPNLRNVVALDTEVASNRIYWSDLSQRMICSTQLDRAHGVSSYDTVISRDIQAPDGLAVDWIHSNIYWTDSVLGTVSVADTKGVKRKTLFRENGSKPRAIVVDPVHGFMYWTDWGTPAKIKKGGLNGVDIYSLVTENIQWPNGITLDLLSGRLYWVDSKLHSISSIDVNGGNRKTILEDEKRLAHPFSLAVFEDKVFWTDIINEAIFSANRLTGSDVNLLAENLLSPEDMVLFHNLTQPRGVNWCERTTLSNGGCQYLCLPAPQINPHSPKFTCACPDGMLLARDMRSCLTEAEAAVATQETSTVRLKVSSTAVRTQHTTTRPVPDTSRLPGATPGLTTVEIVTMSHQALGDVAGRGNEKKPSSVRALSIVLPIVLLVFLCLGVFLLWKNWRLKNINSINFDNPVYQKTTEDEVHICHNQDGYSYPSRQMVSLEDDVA

Usually bioavailability stands for the share of a dose that reaches the circulation, judged against a reference dose that is usually intravenous. What is called Cmax is the peak of the concentration-time curve. One may read the IC50 as the concentration needed to halve the response being measured. What is called MRT inf is a mean duration of stay, worked out from the concentration-time curve. As a reminder, the AUC(0-t) is the area under the concentration-time curve up to a stated or last time point. Low values mean less exposure, high ones more exposure. In general, clearance refers to a measure of how efficiently the substance is removed, as volume per time. Read a high clearance as efficient removal. For orientation: AUC(0-inf) means total exposure, with the tail of the curve extrapolated. The low end stands for low exposure, the high end for high exposure. The Tmax is the time from dosing to the highest level. `Cc1cn(-c2cc(CN3CCC[C@H](N)C3)cc(NC(=O)c3ccc(C)c(Oc4ccccc4)c3)c2)cn1`: the bioavailability in data set [1] turned out to be 91.3%. Also, the inhibition result in data set [2] was “Dose-dependent effect”. Further, the highest level in data set [3] (Cmax) was 52.6 ng/mL. In addition, the IC50 was 0.537 µM on PCSK9/LDLR, more than 10 µM in data set [5] and more than 10 µM in [13]. The concentration at 24 h in [4] was found to be 93 nM. In addition, the MRT inf in [6] amounted to 34.9 h; in [11], 3.56 h. The half-life in [7] was 5.47 h; in [14] it was 9.86 h. Besides, the Vd in [8] was 3.87 L/kg; in data set [17], 9.13 L/kg. The AUC(0-t) at 24 h in data set [9] was found to be 4380 ng·h/mL; in [10], 92.3 ng·h/mL. For the same molecule, the outcome in the data set on Mus musculus was Active. The same molecule gave a clearance in [12] of 5 mL/min/kg. Further, in [15], the AUC(0-inf) was determined as 4600 ng·h/mL. For the same molecule, the inhibition entry in data set [16] is “inactive”. In [18], the Tmax amounted to 2 h.
